From PMC3698492 (Scientific Reports, 2013)

Columns and labels:
[1] = tested on: Drosophila first instar larvae; test: Liquid food feeding assay; format: in vivo, Drosophila melanogaster; conditions: for dose-response verification: 14 secondary screen hits chosen for dose-response curve
[2] = tested on: Drosophila larvae; test: Larval locomotion; format: in vivo, Drosophila melanogaster
[3] = tested on: Drosophila larvae; test: Solid food feeding assay; format: in vivo, Drosophila melanogaster
Summary of the method: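 Larvae aged 0–2 h were fed 17 h at 25°C and 70% humidity on cornmeal-agar-molasses food containing 0.05% bromophenol blue plus solvent or test compound. Individual larvae were imaged, and digestive-tract optical density was measured. Values were normalized to same-day solvent-treated larvae and reported as mean ± s.e.m.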

[4] = biological target: T1, 5-HT1A (Drosophila melanogaster, UniProt P28285); test: Calcium imaging of receptor expressed in HEK-293T cells; format: cell-based; conditions: 100 μM metitepine; stated for all 5-HT receptors
T1 sequence (P28285 1-834): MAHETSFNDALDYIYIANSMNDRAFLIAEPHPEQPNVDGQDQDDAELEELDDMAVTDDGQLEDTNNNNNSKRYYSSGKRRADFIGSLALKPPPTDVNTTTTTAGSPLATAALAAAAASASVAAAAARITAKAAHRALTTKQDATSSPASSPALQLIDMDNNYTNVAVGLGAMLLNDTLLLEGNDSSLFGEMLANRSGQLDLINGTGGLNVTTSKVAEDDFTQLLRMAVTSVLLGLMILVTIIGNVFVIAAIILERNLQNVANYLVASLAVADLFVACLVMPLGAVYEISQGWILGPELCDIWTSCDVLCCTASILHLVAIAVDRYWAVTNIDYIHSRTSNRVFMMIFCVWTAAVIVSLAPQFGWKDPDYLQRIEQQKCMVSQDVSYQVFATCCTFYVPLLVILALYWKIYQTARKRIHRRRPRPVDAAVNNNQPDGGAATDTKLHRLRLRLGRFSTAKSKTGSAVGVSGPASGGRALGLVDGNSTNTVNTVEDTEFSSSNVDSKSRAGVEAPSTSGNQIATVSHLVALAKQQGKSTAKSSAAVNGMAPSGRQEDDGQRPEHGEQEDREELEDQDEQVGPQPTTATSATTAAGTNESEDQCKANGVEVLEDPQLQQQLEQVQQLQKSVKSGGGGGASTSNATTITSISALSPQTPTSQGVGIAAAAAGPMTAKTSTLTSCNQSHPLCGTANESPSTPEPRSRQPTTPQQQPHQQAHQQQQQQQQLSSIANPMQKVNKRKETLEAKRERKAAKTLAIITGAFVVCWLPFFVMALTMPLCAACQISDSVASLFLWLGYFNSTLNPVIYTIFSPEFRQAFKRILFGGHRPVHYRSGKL

[5] = biological target: T2, 5-HT1B (Drosophila melanogaster, UniProt P28286); test: as above; format: cell-based
T2 sequence (P28286 1-617): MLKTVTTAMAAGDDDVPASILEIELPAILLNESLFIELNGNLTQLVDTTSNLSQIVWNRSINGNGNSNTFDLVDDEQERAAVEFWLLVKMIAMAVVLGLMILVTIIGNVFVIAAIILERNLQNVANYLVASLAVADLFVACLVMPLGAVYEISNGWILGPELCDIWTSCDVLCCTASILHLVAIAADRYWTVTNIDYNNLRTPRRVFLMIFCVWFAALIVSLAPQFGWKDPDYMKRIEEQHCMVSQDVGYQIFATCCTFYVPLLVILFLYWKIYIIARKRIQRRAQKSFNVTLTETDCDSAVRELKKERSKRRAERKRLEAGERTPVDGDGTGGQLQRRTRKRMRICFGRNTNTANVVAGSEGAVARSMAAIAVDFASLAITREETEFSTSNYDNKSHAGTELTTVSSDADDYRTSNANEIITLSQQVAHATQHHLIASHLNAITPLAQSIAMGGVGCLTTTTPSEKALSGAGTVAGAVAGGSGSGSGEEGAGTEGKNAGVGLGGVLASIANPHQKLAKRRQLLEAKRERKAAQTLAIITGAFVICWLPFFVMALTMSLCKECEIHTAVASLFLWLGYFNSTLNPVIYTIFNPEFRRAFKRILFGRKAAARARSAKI

[6] = biological target: T3, 5-HT2A (Drosophila melanogaster, UniProt Q9VN38); test: as above; format: cell-based; conditions: 100 μM metitepine; stated for all 5-HT receptors
T3 sequence (Q9VN38 1-868): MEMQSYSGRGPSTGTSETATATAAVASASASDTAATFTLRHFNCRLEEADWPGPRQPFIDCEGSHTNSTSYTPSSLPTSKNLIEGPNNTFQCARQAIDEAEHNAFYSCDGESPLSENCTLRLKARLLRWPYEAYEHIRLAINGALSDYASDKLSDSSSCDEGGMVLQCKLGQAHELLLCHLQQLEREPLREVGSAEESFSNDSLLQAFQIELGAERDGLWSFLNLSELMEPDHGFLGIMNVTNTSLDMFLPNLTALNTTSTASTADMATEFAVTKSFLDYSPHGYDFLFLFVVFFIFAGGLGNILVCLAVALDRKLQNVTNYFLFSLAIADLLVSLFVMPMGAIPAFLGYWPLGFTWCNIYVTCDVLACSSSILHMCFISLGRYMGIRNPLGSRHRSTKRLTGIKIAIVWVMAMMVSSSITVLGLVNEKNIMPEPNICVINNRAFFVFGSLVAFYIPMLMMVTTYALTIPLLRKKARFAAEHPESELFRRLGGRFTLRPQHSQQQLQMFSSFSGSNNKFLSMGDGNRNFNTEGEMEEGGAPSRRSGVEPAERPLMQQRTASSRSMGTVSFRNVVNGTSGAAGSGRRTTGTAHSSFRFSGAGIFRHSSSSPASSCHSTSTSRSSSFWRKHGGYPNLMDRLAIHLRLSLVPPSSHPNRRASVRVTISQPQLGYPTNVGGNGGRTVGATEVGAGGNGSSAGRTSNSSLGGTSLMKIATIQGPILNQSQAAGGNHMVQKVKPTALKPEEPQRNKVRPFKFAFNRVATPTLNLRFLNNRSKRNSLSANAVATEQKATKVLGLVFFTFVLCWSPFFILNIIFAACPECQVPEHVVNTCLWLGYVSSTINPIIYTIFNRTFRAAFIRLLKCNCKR

[7] = biological target: T4, 5-HT2B (Drosophila melanogaster, UniProt Q8INQ6); test: as above; format: cell-based; conditions: 100 μM metitepine; stated for all 5-HT receptors
T4 sequence (Q8INQ6 1-904): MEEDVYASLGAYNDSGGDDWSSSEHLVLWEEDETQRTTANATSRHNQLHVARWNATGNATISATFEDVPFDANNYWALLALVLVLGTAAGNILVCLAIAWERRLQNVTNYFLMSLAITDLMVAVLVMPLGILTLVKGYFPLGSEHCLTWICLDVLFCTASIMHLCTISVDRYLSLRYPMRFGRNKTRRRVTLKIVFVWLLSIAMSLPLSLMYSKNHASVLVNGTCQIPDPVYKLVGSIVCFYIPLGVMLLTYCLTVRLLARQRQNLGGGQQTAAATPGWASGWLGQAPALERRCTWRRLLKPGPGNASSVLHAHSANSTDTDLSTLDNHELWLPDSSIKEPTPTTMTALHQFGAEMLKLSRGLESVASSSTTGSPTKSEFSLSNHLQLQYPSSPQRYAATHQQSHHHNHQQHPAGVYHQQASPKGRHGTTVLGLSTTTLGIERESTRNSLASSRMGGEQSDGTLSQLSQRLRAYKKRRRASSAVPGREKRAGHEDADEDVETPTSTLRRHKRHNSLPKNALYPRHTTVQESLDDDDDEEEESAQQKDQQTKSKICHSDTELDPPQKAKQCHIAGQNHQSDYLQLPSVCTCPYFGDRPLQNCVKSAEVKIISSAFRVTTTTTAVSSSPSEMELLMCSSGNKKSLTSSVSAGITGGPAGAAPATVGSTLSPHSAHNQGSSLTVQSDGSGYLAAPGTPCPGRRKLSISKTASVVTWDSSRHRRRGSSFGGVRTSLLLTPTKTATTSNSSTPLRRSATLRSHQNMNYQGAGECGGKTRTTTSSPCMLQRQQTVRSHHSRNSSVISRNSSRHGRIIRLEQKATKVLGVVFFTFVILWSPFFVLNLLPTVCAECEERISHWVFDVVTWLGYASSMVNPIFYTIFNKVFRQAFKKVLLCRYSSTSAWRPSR

[8] = biological target: T5, 5-HT7 (Drosophila melanogaster, UniProt P20905); test: as above; format: cell-based; conditions: 100 μM metitepine; stated for all 5-HT receptors
T5 sequence (P20905 1-564): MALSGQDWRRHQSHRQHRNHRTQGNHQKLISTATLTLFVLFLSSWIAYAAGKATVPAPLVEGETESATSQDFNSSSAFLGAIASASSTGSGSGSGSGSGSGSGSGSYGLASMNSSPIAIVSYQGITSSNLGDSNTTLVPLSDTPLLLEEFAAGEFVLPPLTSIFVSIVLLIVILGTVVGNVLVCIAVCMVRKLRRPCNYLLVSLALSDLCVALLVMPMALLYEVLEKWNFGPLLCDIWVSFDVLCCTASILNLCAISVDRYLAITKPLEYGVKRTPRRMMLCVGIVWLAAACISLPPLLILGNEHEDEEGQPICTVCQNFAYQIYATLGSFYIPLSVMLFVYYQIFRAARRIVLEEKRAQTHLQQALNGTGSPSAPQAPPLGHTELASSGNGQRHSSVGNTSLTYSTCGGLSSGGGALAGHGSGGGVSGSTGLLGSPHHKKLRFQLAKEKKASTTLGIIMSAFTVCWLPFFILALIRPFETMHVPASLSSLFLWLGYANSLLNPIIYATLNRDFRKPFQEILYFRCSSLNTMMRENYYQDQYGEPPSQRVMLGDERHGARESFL

[9] = tested on: HEK-293T cells; test: ATP control after metitepine treatment; format: cell-based; conditions: 100 μM metitepine; ATP activated all cells afterwards
[10] = tested on: C. elegans; conditions: different small molecule screen; cited from earlier work

Row | larval locomotion ([2]; at concentrations as low as 10 μM, data not shown) | SMILES | dose-response verification [1] | feeding in pilot screen ([1]; pilot screen, tested individually at 20 μg/ml, data not shown) | food accumulation immediately after exposure ([1]; 0-h recovery) | anorectic effect 4 hours after treatment ([1]; 4 h recovery) | food intake 24 hours after treatment ([1]; 24 h recovery, rebound from drug-induced fasting) | threshold concentration for efficacy ([1]; liquid food with fluorescein, increasing effects at 50 and 100 μM) | duration of anorectic effect after treatment ([1]; recovery time course after metitepine treatment) | solid food accumulation in digestive tract ([3]; cornmeal-agar-molasses diet with bromophenol blue, 100 μM (Fig. 3a)) | threshold efficacy dose ([3]; solid food with bromophenol blue, optical density of gut) | crawling speed ([2]; 100 μM in solid food, 17 hours, agar surface) | responses to 5-HT in presence of drug [4] | IC50 [5] | responses to 5-HT in presence of drug ([5]; 100 μM metitepine, stated for all 5-HT receptors) | responses to 5-HT in presence of drug [6] | responses to 5-HT in presence of drug [7] | responses to 5-HT in presence of drug [8] | cell survival after treatment [9] | lifespan [10]
1 | dramatically reduced larval locomotion | COC(=O)[C@H]1[C@H]2C[C@@H]3c4[nH]c5cc(OC)ccc5c4CCN3C[C@H]2C[C@@H](OC(=O)c2cc(OC)c(OC)c(OC)c2)[C@@H]1OC [Reserpine] | showed reliable dose-dependent responses | – | – | – | – | – | – | – | – | – | – | – | – | – | – | – | – | –
2 | – | C[C@@H]1C[C@@H]([C@H](O)CC2CC(=O)NC(=O)C2)C(=O)[C@@H](C)C1 [cycloheximide] | – | inhibited feeding | – | – | – | – | – | – | – | – | – | – | – | – | – | – | – | –
3 | – | CSc1ccc2c(c1)C(N1CCN(C)CC1)Cc1ccccc1S2 (centres unmarked) [Metitepine] | showed reliable dose-dependent responses | – | reduced food accumulation | not evident | ate significantly more | 10 µM | 2 h | accumulated less solid food | 50 µM | crawled at the same speed as solvent treated controls | dramatically suppressed or completely abolished | 58 µM | dramatically suppressed or completely abolished | dramatically suppressed or completely abolished | dramatically suppressed or completely abolished | dramatically suppressed or completely abolished | did not kill the cells | extends lifespan
